Drawing on BindingDB's records for doi:10.1016/j.bmc.2020.115710 (Indiana University School of Medicine, 2020), this text covers IC50 for eight molecules.

Experiment [1] addresses T1, Co-chaperonin GroES (Escherichia coli, UniProt Q7BGE6).
T1 sequence (Q7BGE6 whole entry): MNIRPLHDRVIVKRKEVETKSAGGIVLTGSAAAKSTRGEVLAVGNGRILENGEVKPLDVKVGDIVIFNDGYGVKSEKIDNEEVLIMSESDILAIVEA
The experiment in a line: Inhibition of Escherichia coli GroEL/ES assessed as inhibition of native malate dehydrogenase treated after denatured malate dehydrogenase completely refold. In a few lines:
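Counter-screen on native MDH activity: compounds are added only after GroEL/ES has fully refolded the denatured MDH, so the assay flags compounds that act on the MDH reporter reaction itself. IC50 values are averages from at least five replicates. […] DMSO serves as the negative control.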

Experiment [2] deals with T1, Co-chaperonin GroES. The experiment in a line: Inhibition of Escherichia coli GroEL/ES assessed as inhibition of native malate dehydrogenase treated after denatured malate dehydrogenase completely refold in presence of NfsB nitroreductase. In a few lines:
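Native MDH counter-screen with 10 µg/mL E. coli NfsB nitroreductase added to the initial GroEL/ES-dMDH solution. Compounds are added after the EDTA quench, then incubated 10 min at 37°C with NADH to bioactivate nitrofurans. Compounds in the reporter step span 56 µM to 25 nM (3-fold series).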

Structures are written as SMILES. Bounds are passed on as bounds.

On to `CN(C)c1ccc(C(=O)N/N=C/c2ccc([N+](=O)[O-])o2)cc1`, for which the IC50 was above 63 µM in experiment [1] and above 56 µM in experiment [2].

`O=C(N/N=C/c1ccc([N+](=O)[O-])o1)c1ccccc1`: the IC50 in experiment [1] is above 63 µM; in experiment [2] it was above 56 µM.

Turning to `COc1ccc(C(=O)N/N=C/c2ccc([N+](=O)[O-])o2)cc1`, the IC50 was above 63 µM in experiment [1] and above 56 µM in experiment [2].

For the molecule `O=C(N/N=C/c1ccc([N+](=O)[O-])o1)c1ccc(Cl)s1`, the values for the IC50 in experiment [1] and in experiment [2] were above 63 µM and above 56 µM, respectively.

On to `O=C(N/N=C/c1ccc([N+](=O)[O-])o1)c1cccs1`, for which the IC50 is above 63 µM in experiment [1] and above 56 µM in experiment [2].

As to `O=C1CN(/N=C/c2ccc([N+](=O)[O-])o2)C(=O)N1` [MLS000028500], the IC50 in experiment [1] is above 63 µM; in experiment [2], above 56 µM.

Take `O=C(N/N=C/c1ccc([N+](=O)[O-])o1)c1ccncc1` [N-[(E)-(5-nitro-2-furanyl)methylideneamino]-4-pyridinecarboxamide]: the values for the IC50 in experiment [1] and in experiment [2] were above 63 µM and above 56 µM, respectively.

As to `O=C(N/N=C/c1ccc([N+](=O)[O-])o1)c1ccc(O)cc1` [NIFUROXAZIDE], the values for the IC50 in experiment [1] and in experiment [2] were above 63 µM and above 56 µM, respectively.
